Columns and labels:
Type in all cases: functional
Homo sapiens [1] = species: Homo sapiens; test: Percentage of judgments reporting an aftertaste at a concentration of 2400 ppm and character thereof
How it was run: (§1)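 Trained judges tasted aqueous solutions of the compounds, which had to be ≥95 weight percent pure and to have passed mutagenicity and single oral dose toxicity screening. The value is the percentage of panel judgments reporting an aftertaste. Where given, its character is recorded as sweet, bitter or bitter-sweet.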

Homo sapiens [2] = species: Homo sapiens; test: Experimentally determined perceived intensity of compound at a concentration of 2400 ppm (mean value)
How it was run: (§2)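 Trained human sensory panel of judges tasted aqueous solutions of the compound. Samples had to be ≥95 weight % pure (HPLC, proton titration, Karl Fischer), non-mutagenic in five Salmonella typhimurium strains with and without microsomal activation, and non-toxic in a single-oral-dose mouse test. Perceived intensity (Ip) was read from time–intensity curves at 4- or 6-s intervals and averaged. Outliers at the 95% level were rejected by t-value. Values reported as mean (2Sm).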

Homo sapiens [3] = species: Homo sapiens; test: Number of taste judgments per compound
Homo sapiens [4] = species: Homo sapiens; test: Percentage of judgments reporting an aftertaste at a concentration of 1000 ppm and character thereof; how it was run: as §1
Homo sapiens [5] = species: Homo sapiens; test: Bitter character at a concentration of 1000 ppm (mean value)
How it was run: (§3)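 Trained human panel tasted aqueous solutions. Each judge reported whether there was an aftertaste and its character (sweet, bitter or bitter-sweet). The value is the percentage of judgments reporting a bitter aftertaste.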

Homo sapiens [6] = species: Homo sapiens; test: Salty character at a concentration of 1000 ppm (mean value)
Homo sapiens [7] = species: Homo sapiens; test: Intensity calculated on a weight basis relative to an 85500 ppm sucrose solution at a concentration of 1000 ppm (mean value)
How it was run: (§4)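 Trained human panel tasted aqueous solutions of purity-checked (≥95 weight percent) compounds cleared for mutagenicity and mouse oral toxicity. Weight-basis intensity I_w = perceived intensity × (85500 ppm sucrose / compound concentration in ppm). The mean is reported with 2S_m limits; data deviating excessively at 95% confidence were rejected by the t-value method.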

Homo sapiens [8] = species: Homo sapiens; test: Sweet / Bitter character at a concentration of 1000 ppm (mean value); 75/25
Homo sapiens [9] = species: Homo sapiens; test: Other taste character at a concentration of 1000 ppm (mean value)
How it was run: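 Trained human panel tasted aqueous solutions of each compound. Aftertaste is scored as the percentage of judgments reporting one, with its character coded sweet (s), bitter (b) or bitter-sweet (bs).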

Homo sapiens [10] = species: Homo sapiens; test: Experimentally determined perceived intensity of compound at a concentration of 1000 ppm (mean value); how it was run: as §2
Homo sapiens [11] = species: Homo sapiens; test: Sweet character at a concentration of 1000 ppm (mean value)
Homo sapiens [12] = species: Homo sapiens; test: Intensity calculated on a molar basis relative to a 0.25 M sucrose solution at a concentration of 1000 ppm (mean value)
How it was run: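 Panel-derived mean perceived intensity (Ip) converted to a molar basis by Im = Ip × (0.25 M / Y), where Y is the compound's molar concentration. Reference is a 0.25 M sucrose solution. Reported with limits of 2Sm.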

Homo sapiens [13] = species: Homo sapiens; test: Sour character at a concentration of 1000 ppm (mean value)
Homo sapiens [14] = species: Homo sapiens; test: Bitter character at a concentration of 497 ppm (mean value); how it was run: as §3
Homo sapiens [15] = species: Homo sapiens; test: Sweet character at a concentration of 497 ppm (mean value)
Homo sapiens [16] = species: Homo sapiens; test: Intensity calculated on a molar basis relative to a 0.25 M sucrose solution at a concentration of 497 ppm (mean value)
How it was run: (§5)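 Trained human judges tasted aqueous solutions of the test compound; compounds were first required to be ≥95 weight percent pure and free of mutagenicity (five Salmonella typhimurium strains, ± microsomal activation) and of single oral dose mouse toxicity. Molar intensity I_m = perceived intensity × (0.25 M sucrose / compound molar concentration). The mean is reported with 2S_m limits; outliers were rejected at 95% confidence by t-value.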

Homo sapiens [17] = species: Homo sapiens; test: Intensity calculated on a weight basis relative to an 85500 ppm sucrose solution at a concentration of 497 ppm (mean value); how it was run: as §4
Homo sapiens [18] = species: Homo sapiens; test: Experimentally determined perceived intensity of compound at a concentration of 497 ppm (mean value); how it was run: as §2
Homo sapiens [19] = species: Homo sapiens; test: Other taste character at a concentration of 497 ppm (mean value)
How it was run: (§6)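 Trained human sensory panel (Swartz method) tasted dilute aqueous solutions of the compounds, which had to be ≥95 weight percent pure and free of mutagenicity and toxicity. Taste character is reported as the mean value with 2S_m limits. Data deviating excessively at the 95% confidence level were rejected by the t-value method.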

Homo sapiens [20] = species: Homo sapiens; test: Salty character at a concentration of 497 ppm (mean value)
Homo sapiens [21] = species: Homo sapiens; test: Sour character at a concentration of 497 ppm (mean value)
Homo sapiens [22] = species: Homo sapiens; test: Percentage of judgments reporting an aftertaste at a concentration of 497 ppm and character thereof
Homo sapiens [23] = species: Homo sapiens; test: Sweet / Bitter character at a concentration of 497 ppm (mean value); 0/100
Homo sapiens [24] = species: Homo sapiens; test: Intensity calculated on a weight basis relative to an 85500 ppm sucrose solution at a concentration of 251 ppm (mean value); how it was run: as §4
Homo sapiens [25] = species: Homo sapiens; test: Sweet / Bitter character at a concentration of 251 ppm (mean value)
Homo sapiens [26] = species: Homo sapiens; test: Experimentally determined perceived intensity of compound at a concentration of 251 ppm (mean value); how it was run: as §2
Homo sapiens [27] = species: Homo sapiens; test: Percentage of judgments reporting an aftertaste at a concentration of 251 ppm and character thereof; Bitter; how it was run: as §1
Homo sapiens [28] = species: Homo sapiens; test: Sweet character at a concentration of 251 ppm (mean value); how it was run: as §6
Homo sapiens [29] = species: Homo sapiens; test: Salty character at a concentration of 251 ppm (mean value); how it was run: as §6
Homo sapiens [30] = species: Homo sapiens; test: Other taste character at a concentration of 251 ppm (mean value); how it was run: as §6
Homo sapiens [31] = species: Homo sapiens; test: Sour character at a concentration of 251 ppm (mean value); how it was run: as §6
Homo sapiens [32] = species: Homo sapiens; test: Intensity calculated on a molar basis relative to a 0.25 M sucrose solution at a concentration of 251 ppm (mean value); how it was run: as §5
Homo sapiens [33] = species: Homo sapiens; test: Bitter character at a concentration of 251 ppm (mean value); how it was run: as §3
Homo sapiens [34] = species: Homo sapiens; test: Sweet / Bitter character at a concentration of 33.4 ppm (mean value); 66/34
Homo sapiens [35] = species: Homo sapiens; test: Percentage of judgments reporting an aftertaste at a concentration of 33.4 ppm and character thereof
Homo sapiens [36] = species: Homo sapiens; test: Salty character at a concentration of 33.4 ppm (mean value)
Homo sapiens [37] = species: Homo sapiens; test: Sour character at a concentration of 33.4 ppm (mean value)
Homo sapiens [38] = species: Homo sapiens; test: Bitter character at a concentration of 33.4 ppm (mean value); how it was run: as §3
Homo sapiens [39] = species: Homo sapiens; test: Other taste character at a concentration of 33.4 ppm (mean value); how it was run: as §6
Homo sapiens [40] = species: Homo sapiens; test: Sweet character at a concentration of 33.4 ppm (mean value)
Homo sapiens [41] = species: Homo sapiens; test: Intensity calculated on a weight basis relative to an 85500 ppm sucrose solution at a concentration of 33.4 ppm (mean value); how it was run: as §4
Homo sapiens [42] = species: Homo sapiens; test: Experimentally determined perceived intensity of compound at a concentration of 33.4 ppm (mean value); how it was run: as §2
Homo sapiens [43] = species: Homo sapiens; test: Intensity calculated on a molar basis relative to a 0.25 M sucrose solution at a concentration of 33.4 ppm (mean value); how it was run: as §5
Homo sapiens [44] = species: Homo sapiens; test: Experimentally determined perceived intensity of compound at a concentration of 250 ppm (mean value); how it was run: as §2
Homo sapiens [45] = species: Homo sapiens; test: Percentage of judgments reporting an aftertaste at a concentration of 250 ppm and character thereof; how it was run: as §1
Homo sapiens [46] = species: Homo sapiens; test: Other taste character at a concentration of 250 ppm (mean value); how it was run: as §6
Homo sapiens [47] = species: Homo sapiens; test: Intensity calculated on a molar basis relative to a 0.25 M sucrose solution at a concentration of 250 ppm (mean value); how it was run: as §5
Homo sapiens [48] = species: Homo sapiens; test: Bitter character at a concentration of 250 ppm (mean value); how it was run: as §3
Homo sapiens [49] = species: Homo sapiens; test: Sour character at a concentration of 250 ppm (mean value); how it was run: as §6
Homo sapiens [50] = species: Homo sapiens; test: Sweet / Bitter character at a concentration of 250 ppm (mean value); 0/100
Homo sapiens [51] = species: Homo sapiens; test: Sweet character at a concentration of 250 ppm (mean value); how it was run: as §6
Homo sapiens [52] = species: Homo sapiens; test: Salty character at a concentration of 250 ppm (mean value); how it was run: as §6
Homo sapiens [53] = species: Homo sapiens; test: Intensity calculated on a weight basis relative to an 85500 ppm sucrose solution at a concentration of 250 ppm (mean value); how it was run: as §4

COc1ccc(CCC(=O)c2c(O)cc(OC(CCC(=O)[O-])C(=O)[O-])cc2O)cc1O.[Na+].[Na+] (stereo not drawn)
Judgments (Homo sapiens [1]): 0 | IP (Homo sapiens [2]): 0 | Judgments (Homo sapiens [3]): 1

COc1ccc(CCC(=O)c2c(O)cc(OCCN)cc2O)cc1O
Judgments (Homo sapiens [4]): 100 | Taste character (Homo sapiens [5]): 25 | Taste character (Homo sapiens [6]): 0 | IW (Homo sapiens [7]): 86 | Judgments (Homo sapiens [3]): 1 | Taste character (Homo sapiens [8]): 75 | Taste character (Homo sapiens [9]): 0 | IP (Homo sapiens [10]): 1 | Taste character (Homo sapiens [11]): 75 | IM (Homo sapiens [12]): 87 | Taste character (Homo sapiens [13]): 0

O=C([O-])COc1cc(O)c(C(=O)CCc2ccc3c(c2)OCO3)c(O)c1.[Na+]
Taste character (Homo sapiens [14]): 79 | Taste character (Homo sapiens [15]): 0 | IM (Homo sapiens [16]): 160 | IW (Homo sapiens [17]): 140 | IP (Homo sapiens [18]): 0.83 | Taste character (Homo sapiens [19]): 21 | Taste character (Homo sapiens [20]): 0 | Judgments (Homo sapiens [3]): 12 | Taste character (Homo sapiens [21]): 0 | Judgments (Homo sapiens [22]): 100 | Taste character (Homo sapiens [23]): 0

COc1ccc(C2CC(=O)c3c(O)cc(OCC(=O)[O-])cc3O2)cc1O.[Na+] (stereo not drawn)
IW (Homo sapiens [24]): 270 | Taste character (Homo sapiens [25]): 16 | IP (Homo sapiens [26]): 0.79 | Judgments (Homo sapiens [27]): 100 | Taste character (Homo sapiens [28]): 15 | Taste character (Homo sapiens [29]): 0 | Taste character (Homo sapiens [30]): 7 | Judgments (Homo sapiens [3]): 12 | Taste character (Homo sapiens [31]): 0 | IM (Homo sapiens [32]): 300 | Taste character (Homo sapiens [33]): 78

COc1ccc(C2CC(=O)c3c(O)cccc3O2)cc1O (stereo not drawn)
Taste character (Homo sapiens [34]): 66 | Judgments (Homo sapiens [35]): 42 | Taste character (Homo sapiens [36]): 0 | Taste character (Homo sapiens [37]): 6 | Judgments (Homo sapiens [3]): 8 | Taste character (Homo sapiens [38]): 32 | Taste character (Homo sapiens [39]): 0 | Taste character (Homo sapiens [40]): 62 | IW (Homo sapiens [41]): 1700 | IP (Homo sapiens [42]): 0.68 | IM (Homo sapiens [43]): 1400

O=C(O)CCc1ccc(O)c(O)c1 [DIHYDROCAFFEIC ACID]
IP (Homo sapiens [44]): 0.73 | Judgments (Homo sapiens [45]): 50 | Taste character (Homo sapiens [46]): 9 | IM (Homo sapiens [47]): 130 | Taste character (Homo sapiens [48]): 15 | Taste character (Homo sapiens [49]): 76 | Taste character (Homo sapiens [50]): 0 | Judgments (Homo sapiens [3]): 8 | Taste character (Homo sapiens [51]): 0 | Taste character (Homo sapiens [52]): 0 | IW (Homo sapiens [53]): 250
